We go through 4 compounds from article PMC5503496 (Drug Design, Development and Therapy, 2017).

One assay deals with mushroom tyrosinase (Agaricus bisporus, UniProt C7FF04). Kind of assay: Kinetic analysis of the inhibition of tyrosinase. Type of assay: biochemical. The note with it: Lineweaver-Burk plots, L-DOPA.
Assay [1] deals with pigmentation of zebrafish. Kind of assay: In vivo depigmentation assay in zebrafish. Also noted: species or system zebrafish (Danio rerio). The note with it: zebrafish embryos, 50 µM, 9 to 72 hpf. Summed up:
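Synchronized embryos from wild-type adults (kept at 28.5°C, 14 h light/10 h dark) were placed 2–3 per well in E3 medium (NaCl 5 mM, KCl 0.17 mM, CaCl2 0.33 mM, MgSO4 0.33 mM). […] Dechorionated embryos were anesthetized with MS-222, mounted in 1% methyl cellulose and photographed by stereomicroscope. Pigmentation was quantified by pixel measurement.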

Assay [2] concerns melanin contents in zebrafish embryos. Kind of assay: Determination of melanin contents in zebrafish. The note with it: 50 µM, 72 hpf. It is filed as in vivo, zebrafish (Danio rerio).

“Also recorded” adds a separate entry of the source.

mushroom tyrosinase, sequence (C7FF04 1-392 limits assumed): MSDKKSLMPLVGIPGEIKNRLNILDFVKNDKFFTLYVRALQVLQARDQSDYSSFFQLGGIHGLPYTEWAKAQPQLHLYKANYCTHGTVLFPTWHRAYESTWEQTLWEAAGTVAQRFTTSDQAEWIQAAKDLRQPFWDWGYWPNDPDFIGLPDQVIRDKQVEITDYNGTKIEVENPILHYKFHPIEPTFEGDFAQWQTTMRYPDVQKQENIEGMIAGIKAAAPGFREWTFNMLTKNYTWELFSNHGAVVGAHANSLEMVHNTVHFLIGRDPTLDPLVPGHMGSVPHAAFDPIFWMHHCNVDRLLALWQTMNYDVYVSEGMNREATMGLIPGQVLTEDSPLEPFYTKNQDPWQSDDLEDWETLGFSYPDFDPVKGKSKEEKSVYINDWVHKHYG

For `Cc1ccc(C(C)C)cc1NC(=O)COC(=O)c1ccc(O)cc1O` [4c, 2-[2-methyl-5-(propan-2-yl)anilino]-2-oxoethyl 2,4-dihydroxybenzoate], at mushroom tyrosinase, the Inhibition type result is recorded as “non-competitive inhibition; also recorded: non-competitively”.

Regarding `Cc1ccc(C(C)C)cc1NC(=O)COC(=O)/C=C/c1ccccc1` [6a, 2-[2-methyl-5-(propan-2-yl)anilino]-2-oxoethyl (2E)-3-phenylprop-2-enoate], the Inhibition type result at mushroom tyrosinase is on record as “mixed-type inhibition”.

As to `Cc1ccc(C(C)C)cc1NC(=O)COC(=O)/C=C/c1ccccc1O` [6b, 2-[2-methyl-5-(propan-2-yl)anilino]-2-oxoethyl (2E)-3-(2-hydroxyphenyl)prop-2-enoate], the Inhibition type entry at mushroom tyrosinase was “mixed-type inhibition”.

As to `O=c1cc(CO)occ1O` [Kojic acid], the “pigmentation level (decreased to)” value in assay [1] came out at 24.2%. In assay [2], the melanin contents result is “only slightly reduced the melanin contents”.
